Measurements: the M2OR odorant receptor database

Experiments:
Details in all cases: stereoisomer not certain
UniProt Q924H8 = target: T1, UniProt Q924H8
T1 sequence (whole entry): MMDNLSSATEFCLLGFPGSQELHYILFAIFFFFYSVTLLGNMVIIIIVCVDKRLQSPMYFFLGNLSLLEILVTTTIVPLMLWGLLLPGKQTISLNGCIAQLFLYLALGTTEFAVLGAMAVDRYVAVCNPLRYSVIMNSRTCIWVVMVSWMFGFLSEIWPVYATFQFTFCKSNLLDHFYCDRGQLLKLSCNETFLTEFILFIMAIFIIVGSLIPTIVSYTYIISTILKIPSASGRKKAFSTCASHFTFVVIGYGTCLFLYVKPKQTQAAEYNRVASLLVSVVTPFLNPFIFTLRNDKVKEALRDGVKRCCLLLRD
Procedure, shortened: (§1)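 Whether a receptor–molecule pair is responsive (active) rests on the original authors' judgment that its measured signal was statistically different from baseline. Pairs without that judgment are non-responsive (inactive). Sources used varied assay methods, commonly transient luciferase assays in mammalian cell lines.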

UniProt Q924X8 = target: T2, UniProt Q924X8
T2 sequence (whole entry): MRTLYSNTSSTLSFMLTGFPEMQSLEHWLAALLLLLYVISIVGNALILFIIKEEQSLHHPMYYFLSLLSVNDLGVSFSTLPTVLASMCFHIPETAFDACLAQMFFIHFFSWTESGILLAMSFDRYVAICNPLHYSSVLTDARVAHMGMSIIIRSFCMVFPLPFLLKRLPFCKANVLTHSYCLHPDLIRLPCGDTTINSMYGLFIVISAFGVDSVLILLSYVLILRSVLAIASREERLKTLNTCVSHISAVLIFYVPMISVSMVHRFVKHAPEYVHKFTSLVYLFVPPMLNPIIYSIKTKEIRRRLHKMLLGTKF
Procedure, shortened: as §1

UniProt Q99NH4 = target: T3, UniProt Q99NH4
T3 sequence (whole entry): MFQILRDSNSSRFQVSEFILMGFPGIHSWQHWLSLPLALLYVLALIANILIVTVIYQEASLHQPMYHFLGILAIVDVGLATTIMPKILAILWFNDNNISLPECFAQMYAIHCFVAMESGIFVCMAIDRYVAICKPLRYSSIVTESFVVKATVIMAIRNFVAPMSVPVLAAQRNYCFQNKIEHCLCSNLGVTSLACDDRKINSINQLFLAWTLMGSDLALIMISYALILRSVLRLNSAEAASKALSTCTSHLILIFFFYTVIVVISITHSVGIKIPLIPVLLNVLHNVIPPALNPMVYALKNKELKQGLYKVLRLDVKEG
Procedure, shortened: as §1

UniProt Q9WU94 = target: T4, UniProt Q9WU94
T4 sequence (whole entry): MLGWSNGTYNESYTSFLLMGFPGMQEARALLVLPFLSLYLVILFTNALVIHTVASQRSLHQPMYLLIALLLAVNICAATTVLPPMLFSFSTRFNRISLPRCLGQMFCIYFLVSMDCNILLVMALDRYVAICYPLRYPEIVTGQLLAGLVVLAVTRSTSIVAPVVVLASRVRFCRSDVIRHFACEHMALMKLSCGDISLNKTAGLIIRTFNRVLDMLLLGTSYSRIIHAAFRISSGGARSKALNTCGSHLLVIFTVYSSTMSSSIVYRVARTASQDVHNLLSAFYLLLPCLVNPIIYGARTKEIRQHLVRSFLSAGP
Procedure, shortened: as §1

UniProt Q9WVD7 = target: T5, UniProt Q9WVD7
T5 sequence (whole entry): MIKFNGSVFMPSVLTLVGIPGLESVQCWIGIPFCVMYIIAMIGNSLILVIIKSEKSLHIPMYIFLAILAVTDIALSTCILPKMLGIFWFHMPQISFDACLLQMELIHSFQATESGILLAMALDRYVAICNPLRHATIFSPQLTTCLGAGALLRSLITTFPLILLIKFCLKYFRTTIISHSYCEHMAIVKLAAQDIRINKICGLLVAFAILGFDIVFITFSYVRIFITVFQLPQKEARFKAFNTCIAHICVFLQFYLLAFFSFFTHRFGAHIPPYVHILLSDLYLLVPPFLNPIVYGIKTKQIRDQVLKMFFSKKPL
Procedure, shortened: as §1

UniProt Q9EPN9 = target: T6, UniProt Q9EPN9
T6 sequence (whole entry): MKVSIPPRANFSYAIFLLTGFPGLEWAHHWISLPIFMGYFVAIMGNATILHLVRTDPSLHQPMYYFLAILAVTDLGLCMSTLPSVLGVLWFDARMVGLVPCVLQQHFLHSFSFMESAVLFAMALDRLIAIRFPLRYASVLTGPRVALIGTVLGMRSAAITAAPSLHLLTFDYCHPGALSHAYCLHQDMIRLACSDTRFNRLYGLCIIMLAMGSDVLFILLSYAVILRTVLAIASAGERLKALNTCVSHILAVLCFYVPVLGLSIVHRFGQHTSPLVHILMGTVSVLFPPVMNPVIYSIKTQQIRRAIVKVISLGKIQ
Procedure, shortened: as §1

UniProt Q9R0K2 = target: UniProt Q9R0K2
UniProt Q9R0K2, sequence (Q9R0K2 as listed by the source): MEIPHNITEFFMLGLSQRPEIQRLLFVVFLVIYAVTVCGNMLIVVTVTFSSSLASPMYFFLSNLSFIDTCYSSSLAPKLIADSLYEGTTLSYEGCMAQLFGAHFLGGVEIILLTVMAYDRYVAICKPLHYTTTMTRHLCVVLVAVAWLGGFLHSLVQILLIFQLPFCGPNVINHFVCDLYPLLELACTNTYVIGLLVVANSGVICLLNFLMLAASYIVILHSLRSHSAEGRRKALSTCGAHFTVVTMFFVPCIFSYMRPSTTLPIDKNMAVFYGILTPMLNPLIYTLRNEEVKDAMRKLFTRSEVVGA
Procedure, shortened: as §1

UniProt Q9WU86 = target: T7, UniProt Q9WU86
T7 sequence (whole entry): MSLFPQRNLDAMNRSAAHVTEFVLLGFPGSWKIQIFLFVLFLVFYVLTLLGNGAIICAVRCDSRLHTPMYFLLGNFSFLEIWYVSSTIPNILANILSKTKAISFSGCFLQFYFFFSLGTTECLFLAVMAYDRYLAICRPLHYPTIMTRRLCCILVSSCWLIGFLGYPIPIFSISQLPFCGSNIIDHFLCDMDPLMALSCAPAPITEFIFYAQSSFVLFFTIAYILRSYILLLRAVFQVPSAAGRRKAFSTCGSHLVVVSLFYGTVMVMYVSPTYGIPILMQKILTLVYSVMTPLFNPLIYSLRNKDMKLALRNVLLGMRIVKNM
Procedure, shortened: as §1

UniProt Q9WVD9 = target: UniProt Q9WVD9
UniProt Q9WVD9, sequence (Q9WVD9 as listed by the source): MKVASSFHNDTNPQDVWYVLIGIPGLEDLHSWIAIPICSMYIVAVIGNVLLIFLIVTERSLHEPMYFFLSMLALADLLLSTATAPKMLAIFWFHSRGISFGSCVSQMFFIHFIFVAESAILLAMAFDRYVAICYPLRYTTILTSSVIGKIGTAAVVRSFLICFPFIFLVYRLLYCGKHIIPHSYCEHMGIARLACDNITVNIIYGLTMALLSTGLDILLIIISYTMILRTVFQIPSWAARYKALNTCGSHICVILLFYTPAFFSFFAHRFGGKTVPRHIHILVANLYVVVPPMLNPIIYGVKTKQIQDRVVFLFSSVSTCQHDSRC
Procedure, shortened: as §1

UniProt Q9WVN5 = target: T8, UniProt Q9WVN5
T8 sequence (whole entry): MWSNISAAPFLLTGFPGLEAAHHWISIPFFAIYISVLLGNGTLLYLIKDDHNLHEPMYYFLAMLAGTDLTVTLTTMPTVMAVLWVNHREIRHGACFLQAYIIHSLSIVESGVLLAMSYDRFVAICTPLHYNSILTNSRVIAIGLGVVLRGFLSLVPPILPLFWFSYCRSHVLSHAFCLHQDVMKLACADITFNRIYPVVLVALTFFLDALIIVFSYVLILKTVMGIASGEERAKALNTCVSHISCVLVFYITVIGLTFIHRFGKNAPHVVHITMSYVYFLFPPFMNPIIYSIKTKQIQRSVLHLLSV
Procedure, shortened: as §1
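Also: active if original authors judged signal statistically different from baseline.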

CSSSC
odorant receptor agonist call (UniProt Q924H8): inactive

O=C(OCc1ccccc1)c1ccccc1O
odorant receptor agonist call (UniProt Q924H8): inactive

COc1ccccc1
odorant receptor agonist call (UniProt Q924H8): inactive

O=C(O)CCCCCBr
odorant receptor agonist call (UniProt Q924H8): inactive | odorant receptor agonist call (UniProt Q924X8): active | odorant receptor agonist call (UniProt Q99NH4): inactive | odorant receptor agonist call (UniProt Q9WU94): inactive | odorant receptor agonist call (UniProt Q9WVD7): active

CCCCOC=O
odorant receptor agonist call (UniProt Q924H8): inactive | odorant receptor agonist call (UniProt Q9EPN9): inactive | odorant receptor agonist call (UniProt Q9R0K2): inactive | odorant receptor agonist call (UniProt Q9WU86): inactive | odorant receptor agonist call (UniProt Q9WVD9): inactive | odorant receptor agonist call (UniProt Q9WVN5): inactive

CC(=O)Oc1ccccc1
odorant receptor agonist call (UniProt Q924H8): inactive | odorant receptor agonist call (UniProt Q9EPN9): inactive | odorant receptor agonist call (UniProt Q9R0K2): inactive | odorant receptor agonist call (UniProt Q9WU86): active | odorant receptor agonist call (UniProt Q9WVD9): inactive | odorant receptor agonist call (UniProt Q9WVN5): inactive

C=C(C)C1CCC2(C)OC2C1 (stereo not given)
odorant receptor agonist call (UniProt Q924H8): inactive

OCCCCCCCCCO
odorant receptor agonist call (UniProt Q924H8): inactive

CCCCCCC(C)=O
odorant receptor agonist call (UniProt Q924H8): inactive | odorant receptor agonist call (UniProt Q9EPN9): inactive | odorant receptor agonist call (UniProt Q9R0K2): inactive | odorant receptor agonist call (UniProt Q9WU86): inactive | odorant receptor agonist call (UniProt Q9WVD9): inactive | odorant receptor agonist call (UniProt Q9WVN5): inactive

CCC(C)c1nccnc1OC (stereo not given)
odorant receptor agonist call (UniProt Q924H8): inactive

C=CC(=O)CCCCC
odorant receptor agonist call (UniProt Q924H8): inactive

CCOC(=O)C(C)C
odorant receptor agonist call (UniProt Q924H8): inactive | odorant receptor agonist call (UniProt Q9EPN9): inactive | odorant receptor agonist call (UniProt Q9R0K2): inactive | odorant receptor agonist call (UniProt Q9WU86): inactive | odorant receptor agonist call (UniProt Q9WVD9): inactive | odorant receptor agonist call (UniProt Q9WVN5): inactive

CCCCCCCCCO
odorant receptor agonist call (UniProt Q924H8): inactive | odorant receptor agonist call (UniProt Q924X8): inactive | odorant receptor agonist call (UniProt Q9EPN9): inactive | odorant receptor agonist call (UniProt Q9R0K2): inactive | odorant receptor agonist call (UniProt Q9WU86): inactive | odorant receptor agonist call (UniProt Q9WU94): inactive | odorant receptor agonist call (UniProt Q9WVD7): active | odorant receptor agonist call (UniProt Q9WVD9): inactive | odorant receptor agonist call (UniProt Q9WVN5): inactive
